# High-throughput results from PubChem BioAssay.
# DYRK1A inh – rat Dyrk1A kinase inhibitors, primary screen, biochemical, single point, plate reader; inhibition, % at 12.5 µM; actives 0.43% (n = 310,000); ADP-Glo luminescence, NFATc1 peptide; Dual specificity tyrosine-phosphorylation-regulated kinase 1A (Rattus norvegicus), Q63470; AID 504441, 2011; in the data active means inhibition above about 50%;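 further: plate controls were vehicle with enzyme for no effect and no enzyme for full effect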
# CAL PDZ FP-1 – untagged CAL PDZ binding inhibitors, primary screen, biochemical, fluorescence polarization, HTS; Golgi-associated PDZ and coiled-coil motif-containing protein (Homo sapiens), Q9HD26; purified CAL PDZ, TMR-peptide fluorescence polarization, 1 h; inhibition, % at 24.9 µM; actives 0.92% (n = 300,000); AID 602252, 2012;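 active means mean inhibition of at least 30% with at least half of replicates also reaching 30%; inconclusive means no clear call, values can overlap the other calls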;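 further: 0% = DMSO neutral control and 100% = excess unlabeled competitor peptide PRC23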
# Rtt109 HAT inh – inhibitors of C. albicans Rtt109/Vps75 HAT, primary screen, biochemical, ThioGlo CoA-SH fluorescence, plate reader; Histone acetyltransferase RTT109 (Candida albicans (strain SC5314 / ATCC MYA-2876)), …; purified Rtt109/Vps75, 4 h; inhibition, % at 34.9 µM; actives 0.16% (n = 330,000); AID 540336, 2011;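 active means inhibition of at least 50% in every replicate; inconclusive means best replicate reaches 50% inhibition but some replicates fall short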
# Target sequence (Q5AAJ8 whole entry, looked up): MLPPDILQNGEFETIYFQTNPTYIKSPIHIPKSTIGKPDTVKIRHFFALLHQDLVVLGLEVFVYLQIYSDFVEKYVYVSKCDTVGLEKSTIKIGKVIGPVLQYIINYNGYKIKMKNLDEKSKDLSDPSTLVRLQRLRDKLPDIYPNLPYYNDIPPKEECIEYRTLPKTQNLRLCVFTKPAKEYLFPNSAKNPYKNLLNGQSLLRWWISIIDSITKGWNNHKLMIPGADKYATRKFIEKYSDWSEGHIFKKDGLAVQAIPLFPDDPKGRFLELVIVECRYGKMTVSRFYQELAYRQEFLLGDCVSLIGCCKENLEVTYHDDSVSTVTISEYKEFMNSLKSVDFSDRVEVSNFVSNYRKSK
# ALR inh – inhibitors of human ALR sulfhydryl oxidase, primary screen, biochemical, H2O2 detection, HRP-luminol luminescence, single point; FAD-linked sulfhydryl oxidase ALR (Homo sapiens), P55789; purified ALR, DTT oxidation; inhibition, % (test concentration not listed); actives 3.8% (n = 290,000);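 active means mean replicate inhibition above about 79%, with every replicate also reaching it, limit read from the data; inconclusive means only one of the two criteria met; inactive means mean below limit and not every replicate reaching it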
# Target sequence (P55789 whole entry, looked up): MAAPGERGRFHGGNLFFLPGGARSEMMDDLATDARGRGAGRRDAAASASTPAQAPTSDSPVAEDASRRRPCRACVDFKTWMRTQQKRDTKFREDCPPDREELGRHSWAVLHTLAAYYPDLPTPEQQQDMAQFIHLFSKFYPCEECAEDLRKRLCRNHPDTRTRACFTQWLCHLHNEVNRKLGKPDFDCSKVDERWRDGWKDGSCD
# CAL PDZ FP-2 – CAL PDZ peptide-binding inhibitors, primary screen, biochemical, fluorescence polarization, Cer-tagged CAL PDZ, HTS; Golgi-associated PDZ and coiled-coil motif-containing protein (Homo sapiens), Q9HD26; purified CAL PDZ, TMR-peptide fluorescence polarization, 1 h; actives 0.02% (n = 330,000); inhibition, % at 20 µM;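 active means highest replicate inhibition of at least 40%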;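 further: plate controls were DMSO neutral control wells for no effect and unlabeled competitor peptide control wells for full effect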
#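 Material – purified CerCALP PDZ construct · Detection – FP readout, S and P plane fluorescence · Measure – percent inhibition from loss of millipolarization · Controls – unlabelled peptide for full inhibition, DMSO wells as neutral · Probe or stimulus – TMR-labelled reporter peptide T*-PRC34 bound in PDZ groove · Times – 1 h at RT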
# * = called active by the depositor; ? = inconclusive; . = no result given. This is a sample that favours compounds with a hit; in the whole collection about 4.3% have one here.
SMILES,DYRK1A inh,CAL PDZ FP-1,Rtt109 HAT inh,ALR inh,CAL PDZ FP-2
COC(=O)C1=C(C(=O)OC)[C@@H]2N(C)c3ccc(OC)cc3[C@@]23C[C@@H](C(=O)OC)N=C3N1,5,1,0,77*,1
O=C(Nc1ccccc1C(=O)NCc1ccccc1)C1=CSCCO1,-2,0,-5,1,-2
O=C1CC(Nc2ccc(N3CCOCC3)cc2)C(=O)N1C1CCCCC1 (centres undefined),-10,.,9,99*,0
COCCCn1c(C)nnc1-c1cnn(-c2ccccc2)c1N,-8,5,-5,.,0
CCc1cc(=O)oc2c(C)c(OCC(=O)N3CCC(C(=O)O)CC3)ccc12,9,-1,-6,-7,1
Cc1ccc(S(=O)(=O)CCC(=O)OCC(=O)Nc2cc(S(=O)(=O)N3CCOCC3)ccc2C)cc1,10,-10,-3,-51,-2
CC(C)c1ccc(NC(=O)CN2C(=O)NC3(CCCC3)C2=O)cc1,-1,-2,7,-3,-2
NS(=O)(=O)c1cccc(NC(=O)CSc2nc3ccc(Cl)cc3[nH]2)c1,.,-11,2,97*,-2
CCc1ccc(-c2cc3c(=O)n(CC(=O)NCCN4CCCCC4C)nc(C)n3n2)cc1 (centres undefined),-4,0,4,-31,-2
Cc1ccc(Cn2nc(C)c(NC(=O)CSc3nc4c(c(C(F)(F)F)n3)CCc3ccccc3-4)c2C)cc1,-3,-5,2,.,0
COc1cc(/C=N/NC(=O)NC23CC4CC(CC(C4)C2)C3)ccc1O,5,1,-3,95*,-1
COCCNC(=O)c1ccccc1NC(=O)c1ccccc1SC,.,0,3,1,-1
OCCN1CCN(CCCN2c3ccccc3Sc3ccc(C(F)(F)F)cc32)CC1,1,-5,-3,98*,1
Cc1ccnc(NC(=O)CNC(=O)c2sc3ccccc3c2Cl)c1,-2,-7,3,5,0
Cc1cc(=O)c2c([nH]1)c(C)cc1[nH]c(C)c(C)c12,13,.,-46,2,0
Cc1c(C)n(Cc2ccc(F)cc2)c2ccc(C(=O)NCCN3CCOCC3)cc12,-3,90*,9,8,1
O=c1c(Cl)c(Cl)cnn1Cc1ccccc1Cl,.,.,.,95*,.
CCOc1ccc(NC(=O)c2cc3n(n2)C(C(F)(F)F)CC(c2ccco2)N3)cc1 (centres undefined),3,6,2,-4,-1
C/C(=N\NC(=O)c1cc(-c2ccncc2)nc2ccccc12)c1ccc(OC(F)F)cc1,.,70*,-11,.,0
Cc1ccc(S(=O)(=O)N(C)c2ccc(OCC(=O)Nc3nc4c(ccc5ccccc54)s3)cc2)cc1,-2,1,-1,84*,1
O=C(CSc1nnc(CNC(=O)c2ccccc2)o1)c1ccc(Cl)cc1,0,-7,3,59,-1
Cc1cccc(Nc2nc(-c3ccc(F)c(C)c3)cs2)n1,4,-3,.,-1,0
Cc1ccc(F)cc1NC(=O)c1cnccn1,-1,0,-2,-9,.
CCN(Cc1cnn(C)c1)C(=O)C1CCC(=O)N(CCc2ccc(OC)cc2)C1 (centres undefined),0,86*,10,-5,-1
CCOc1ccc(NS(=O)(=O)c2ccc(NC(=O)c3ccccc3C(=O)O)cc2)cc1,-5,76*,-1,1,0
SMILES,DYRK1A inh,CAL PDZ FP-1,Rtt109 HAT inh,ALR inh,CAL PDZ FP-2
COC(=O)c1c(NC(=O)CN(C)CC(=O)Nc2ccc(C)cc2)sc2c1CCC(C)C2 (centres undefined),.,69*,1,-1,0
CCOC(=O)c1sc(-c2ccccc2)cc1NC(=O)Nc1ccc([N+](=O)[O-])cc1,4,-1,-6,99*,0
COc1cc(CNc2ccc3[nH]c(=O)[nH]c3c2)ccc1OCc1ccccc1Cl,0,0,-7,-55,1
CCCCn1cnc2cc(NCc3cccc(OC)c3O)ccc21,-5,0,5,33,-3
Cc1ccc(S(=O)(=O)Nc2cc3c(cc2C#N)OCO3)cc1C(N)=O,-1,-1,-6,.,-1
C/C(=N\Nc1cccc2cccnc12)c1ccccn1,17,-1,-11,90*,-2
CCOC(=O)Cc1csc(NC(=O)CSc2nccn2C)n1,-2,11,3,99*,-2
COCCCNC(=O)C1CC(=O)OC1c1ccc(OC)c(OC)c1 (centres undefined),5,42*,-6,-27,1
Cc1ccnc(NC(=O)c2sc3cc(Cl)ccc3c2Cl)c1,7,81*,-2,9,-1
O=C1CN(C(=O)COc2ccc(F)cc2Br)c2ccccc2N1,-8,67*,0,-2,-5
CCn1c(=O)cc(SCC(=O)NCCCN2CCC(C)CC2)c2ccccc21,1,31*,-12,-5,0
Cc1ccc2nc(-c3ccncc3)c(Nc3ccccc3)n2c1,-3,.,3,3,0
O=C(CN1CCN(c2ccc(O)cc2)CC1)N1CCc2ccccc21,5,49*,-7,80*,0
COc1ccc([C@H]2CC(=O)C=C(c3ccccc3OC)C2)cc1OC,-13,-2,-3,-2,-2
O=C(O)c1ccc(Cl)c(S(=O)(=O)NCC2CCCO2)c1 (centres undefined),5,0,-17,-2,-1
O=C(NCc1cccc(Br)c1)C1CC2Cn3c(nc4ccccc43)C2N1c1ccccc1 (centres undefined),-7,-4,5,77*,-1
O=C1CC(Nc2ccccc2)C(=O)N1c1ccc(N2CCOCC2)cc1 (centres undefined),-2,7,5,-9,0
CCOC(=O)c1c(CN2CCN(CCO)CC2)n(-c2ccccc2)c2cc(Br)c(O)cc12,1,2,9,68,0
S=c1[nH]c(-c2ccccc2)cn1-c1ccccc1,6,1,-2,97*,0
O=[N+]([O-])c1ccc(CSC2=NCCN2)cc1,5,-1,4,99*,1
CC(=O)Nc1cccc(NC(=O)CSc2nn3c(=O)c(C)nnc3s2)c1,5,.,-9,98*,-1
Cc1ccccc1C(=O)O/N=C(\N)Cc1cccs1,3,-4,-3,-2,-1
